In ChEMBL document CHEMBL4765256, “Structural features and functional activities of benzimidazoles as NOD2 antagonists” (Eur J Med Chem, 2020):
Active and inactive are the calls of the source. The rule behind the calls is not given here.

Columns and labels:
HEK293 [1] = test: Cytotoxicity against human HEK293 cells expressing human NOD2 assessed as reduction in metabolic activity at 20 uM incubated for 18 hrs by MTS assay; assay type: ADME, cell-based; details: hek293, 18 h
Outline: (§1)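 HEK-Blue NOD1 or NOD2 cells seeded at 1 × 10^4 cells/well in triplicate. Treated 18 h with 20 µM compound or 0.1% DMSO vehicle. Metabolic activity read by MTS (CellTiter 96 AQueous One) and expressed relative to vehicle control. Mean ± SD of three biological replicates.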

[2] = target: T1, Nucleotide-binding oligomerization domain-containing protein 1 (Homo sapiens) (UniProt Q9Y239); test: Antagonist activity at human NOD1 expressed in HEK293 cells assessed as reduction in C12-iE-DAP-induced NF-kappaB activation at 10 uM preincubated for 1 hr followed by C12-iE-DAP stimulation and measured after 18 hrs by SEAP reporter gene based spectrophotometric analysis; assay type: cell-based; details: time 19.0 hrs
T1 sequence (whole entry): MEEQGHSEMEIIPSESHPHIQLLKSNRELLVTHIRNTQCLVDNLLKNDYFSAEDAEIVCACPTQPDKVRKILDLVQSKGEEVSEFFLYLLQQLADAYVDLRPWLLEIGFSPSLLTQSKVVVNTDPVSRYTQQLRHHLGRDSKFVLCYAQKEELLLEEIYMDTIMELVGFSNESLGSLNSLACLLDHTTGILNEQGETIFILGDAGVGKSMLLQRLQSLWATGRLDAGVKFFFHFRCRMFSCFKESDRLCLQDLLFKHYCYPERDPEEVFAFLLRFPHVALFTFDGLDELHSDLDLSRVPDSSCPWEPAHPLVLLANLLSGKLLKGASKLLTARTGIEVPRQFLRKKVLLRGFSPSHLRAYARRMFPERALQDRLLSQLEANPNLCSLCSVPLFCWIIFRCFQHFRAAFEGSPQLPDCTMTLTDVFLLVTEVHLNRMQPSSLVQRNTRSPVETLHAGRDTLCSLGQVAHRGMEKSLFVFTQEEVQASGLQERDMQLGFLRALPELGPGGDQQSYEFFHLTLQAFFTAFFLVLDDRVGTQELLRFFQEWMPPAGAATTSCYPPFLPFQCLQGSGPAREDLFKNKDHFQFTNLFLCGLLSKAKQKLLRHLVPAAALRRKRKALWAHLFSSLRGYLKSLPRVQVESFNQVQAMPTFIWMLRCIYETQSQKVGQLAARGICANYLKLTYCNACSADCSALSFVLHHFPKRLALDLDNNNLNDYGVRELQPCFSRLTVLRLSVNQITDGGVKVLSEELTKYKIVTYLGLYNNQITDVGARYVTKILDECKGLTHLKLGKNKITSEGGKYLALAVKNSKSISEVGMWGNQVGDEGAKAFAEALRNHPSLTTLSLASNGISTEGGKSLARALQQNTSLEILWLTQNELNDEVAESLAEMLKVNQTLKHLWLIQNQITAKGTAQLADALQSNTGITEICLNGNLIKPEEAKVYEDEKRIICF
Outline: (§2)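 HEK-Blue NOD1 or NOD2 reporter cells (5 × 10^5 cells/mL, passages 7–12) pre-treated 1 h with 10 µM compound. Then 100 nM C12-iE-DAP (NOD1) or 2 µM MDP (NOD2) for 18 h at 37 °C, 5% CO2. Secreted SEAP read at 620 nm. DMSO ≤0.1% vehicle control. Duplicates, three biological replicates.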

[3] = target: T2, Nucleotide-binding oligomerization domain-containing protein 2 (Homo sapiens, UniProt Q9HC29); test: Antagonist activity at human NOD2 expressed in HEK293 cells assessed as reduction in MDP-induced NF-kappaB activation at 10 uM preincubated for 1 hr followed by MDP stimulation and measured after 18 hrs by SEAP reporter gene based spectrophotometric analysis; assay type: cell-based; details: time 19.0 hrs; outline: as §2
T2 sequence (Q9HC29 whole entry, the tested form may be a part): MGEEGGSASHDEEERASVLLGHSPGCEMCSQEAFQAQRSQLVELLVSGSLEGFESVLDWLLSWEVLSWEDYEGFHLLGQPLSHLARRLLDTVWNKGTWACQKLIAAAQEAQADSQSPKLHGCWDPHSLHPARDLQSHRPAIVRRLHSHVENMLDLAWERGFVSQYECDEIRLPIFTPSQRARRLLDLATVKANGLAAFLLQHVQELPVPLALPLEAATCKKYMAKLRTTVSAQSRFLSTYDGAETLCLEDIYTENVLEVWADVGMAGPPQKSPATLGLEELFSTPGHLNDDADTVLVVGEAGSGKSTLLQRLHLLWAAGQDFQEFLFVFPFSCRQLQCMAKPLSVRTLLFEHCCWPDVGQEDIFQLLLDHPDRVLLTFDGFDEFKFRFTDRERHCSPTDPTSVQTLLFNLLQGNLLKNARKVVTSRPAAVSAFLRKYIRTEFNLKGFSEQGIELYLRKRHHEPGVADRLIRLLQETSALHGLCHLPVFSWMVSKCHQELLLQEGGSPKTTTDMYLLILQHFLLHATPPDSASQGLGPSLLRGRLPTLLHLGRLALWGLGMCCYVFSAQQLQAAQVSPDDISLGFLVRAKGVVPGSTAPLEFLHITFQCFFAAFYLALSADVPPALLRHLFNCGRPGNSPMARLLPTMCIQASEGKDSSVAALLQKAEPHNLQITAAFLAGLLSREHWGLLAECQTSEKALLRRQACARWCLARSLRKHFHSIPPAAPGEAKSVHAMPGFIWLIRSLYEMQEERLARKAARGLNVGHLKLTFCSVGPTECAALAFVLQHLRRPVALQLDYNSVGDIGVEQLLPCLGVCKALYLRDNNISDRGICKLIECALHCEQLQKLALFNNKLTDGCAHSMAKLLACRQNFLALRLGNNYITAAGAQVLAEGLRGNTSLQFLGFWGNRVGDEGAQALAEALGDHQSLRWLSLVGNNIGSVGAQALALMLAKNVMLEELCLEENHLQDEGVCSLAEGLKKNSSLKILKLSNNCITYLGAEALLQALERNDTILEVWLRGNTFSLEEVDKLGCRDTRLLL

[4] = target: T2, Nucleotide-binding oligomerization domain-containing protein 2; test: Antagonist activity at human NOD2 expressed in HEK293 cells assessed as reduction in MDP-induced NF-kappaB activation preincubated for 1 hr followed by MDP stimulation and measured after 18 hrs by SEAP reporter gene based spectrophotometric analysis; assay type: cell-based
Outline: (§3)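 Dose–response in HEK-Blue NOD2 and NOD1 cells (5 × 10^5 cells/mL): 1 h pre-treatment with 0.3125–20 µM antagonist, then 2 µM MDP or 100 nM C12-iE-DAP respectively, 18 h incubation. SEAP absorbance read at 620 nm. IC50 fitted by non-linear regression. Duplicates, three biological replicates, DMSO ≤0.1%.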

HEK293 [5] = test: Cytotoxicity against human HEK293 cells expressing human NOD1 assessed as reduction in metabolic activity at 20 uM incubated for 18 hrs by MTS assay; assay type: ADME, cell-based; details: hek293, 18 h; outline: as §1
[6] = target: T3, Nucleotide-binding oligomerization domain-containing protein 1 (Homo sapiens, UniProt Q9Y239); test: Antagonist activity at human NOD1 expressed in HEK293 cells assessed as reduction in C12-iE-DAP-induced NF-kappaB activation preincubated for 1 hr followed by C12-iE-DAP stimulation and measured after 18 hrs by SEAP reporter gene based spectrophotometric analysis; assay type: cell-based
T3 sequence (Q9Y239 whole entry): T1 sequence (whole entry)

[7] = target: T1, Nucleotide-binding oligomerization domain-containing protein 1 (Homo sapiens); test: Antagonist activity at NOD1 in human THP-1 cells assessed as reduction in C12-iE-DAP-induced IL-8 secretion at 20 uM preincubated for 1 hr followed by C12-iE-DAP stimulation and measured after 20 hrs by ELISA; assay type: cell-based; details: filed as antagonist, time 21.0 hrs
Outline: (§4)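 THP-1 cells at 10^6 cells/mL in 24-well cultures, passages 3–12. Pre-treated 1 h with 20 µM compound, then 10 µM MDP (NOD2) or 10 µM C12-iE-DAP (NOD1) added, 20 h at 37 °C, 5% CO2. Triplicate wells, DMSO ≤0.2% as vehicle control. Supernatant IL-8 by sandwich ELISA, detection limit 15.6 pg/mL. Mean ± SD of duplicates from three independent experiments, Dunnett test.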

THP-1 [8] = test: Antagonist activity at NOD1/TLR4 in human THP-1 cells assessed as reduction in C12-iE-DAP/LPS-induced TNF-alpha secretion at 20 uM preincubated for 1 hr followed by C12-iE-DAP/LPS stimulation and measured after 20 hrs by ELISA; assay type: cell-based; details: time 21.0 hrs
Outline: (§5)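 Synergy setting in THP-1 cells: 1 h pre-treatment with 20 µM compound, then 10 µM MDP or C12-iE-DAP plus 1 ng/mL E. coli O127:B8 LPS for 20 h. Supernatant TNF-α by sandwich ELISA, detection limit 4 pg/mL. DMSO vehicle ≤0.2%. Duplicates from three independent experiments, mean ± SD, Dunnett test against agonist+LPS-treated cells.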

THP-1 [9] = test: Cytotoxicity against human THP-1 cells assessed as […] dehydrogenase leakage at 20 uM incubated for 18 hrs; assay type: cell-based; details: thp-1, 18 h
Outline: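 THP-1 cells treated 18 h with compound at up to 20 µM. Lactate dehydrogenase released into cell-free supernatant measured with a colorimetric kit, results given as OD.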

[10] = target: T2, Nucleotide-binding oligomerization domain-containing protein 2; test: Antagonist activity at NOD2 in human THP-1 cells assessed as reduction in MDP-induced IL-8 secretion at 20 uM preincubated for 1 hr followed by MDP stimulation and measured after 20 hrs by ELISA; assay type: cell-based; details: filed as antagonist, time 21.0 hrs; outline: as §4
THP-1 [11] = test: Antagonist activity at NOD in human THP-1 cells assessed as increase in TNF-alpha secretion at 20 uM; assay type: cell-based
Outline: (§6)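 THP-1 cells at 10^6 cells/mL in RPMI 1640 with 10% heat-inactivated FCS, passages 3–12, exposed to 20 µM compound alone (no NOD agonist). IL-8 and TNF-α in cell-free supernatants measured by sandwich ELISA, reported in pg/mL. Detection limits were 15.6 pg/mL for IL-8 and 4 pg/mL for TNF-α. DMSO vehicle control, not above 0.2% final.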

THP-1 [12] = test: Antagonist activity at NOD2/TLR4 in human THP-1 cells assessed as reduction in MDP/LPS-induced TNF-alpha secretion at 20 uM preincubated for 1 hr followed by MDP/LPS stimulation and measured after 20 hrs by ELISA; assay type: cell-based; details: filed as antagonist, time 21.0 hrs; outline: as §5
THP-1 [13] = test: Antagonist activity at NOD in human THP-1 cells assessed as increase in IL-8 secretion at 20 uM; assay type: cell-based; outline: as §6
Homo sapiens = organism: Homo sapiens; test: Selectivity index, ratio of IC50 for antagonist activity at human NOD1 expressed in HEK293 cells assessed as reduction in […] induced NF-kappaB activation preincubated for 1 hr followed by C12-iE-DAP stimulation and measured after 18 hrs by SEAP reporter gene based spectrophotometric analysis to IC50 for antagonist activity at human NOD2 cells expressed in HEK293 cells assessed as reduction in MDP induced NF-kappaB activation preincubated for 1 hr followed by […] stimulation and measured after 18 hrs by SEAP reporter gene based spectrophotometric analysis; assay type: cell-based; outline: as §3

Row | Structure (SMILES) | Activity (HEK293 [1]) | Activity [2] | Activity [3] | Activity (HEK293 [5]) | IC50 ([4]; read-out: IC50) [µM] | IC50 [6] [µM] | Activity ([2]; filed as antagonist) | Activity ([3]; filed as antagonist) | further results
1 | O=C(Cn1c(CCNC(=O)c2cccnc2)nc2ccccc21)Nc1ccc2c(c1)CCC2 | Non-Toxic | inactive | inactive | Non-Toxic | – | – | – | – | IC50 ([4]; hek293): Not Active
2 | CN(C)c1cccc2c(S(=O)(=O)N(C)CCc3nc4ccccc4n3CC(=O)Nc3ccc4c(c3)CCC4)cccc12 | Non-Toxic | – | – | Non-Toxic | > 20 | 3.08 | – | – | –
3 | CN(CCCc1nc2ccccc2n1CC(=O)Nc1ccc2c(c1)CCC2)S(=O)(=O)c1ccccc1 | Non-Toxic | – | – | Non-Toxic | 5.08 | 1.66 | – | – | –
4 | O=C(Cn1c(CNC(=O)c2ccccc2)nc2ccccc21)Nc1ccc2c(c1)CCC2 | Non-Toxic | inactive | inactive | Non-Toxic | – | – | – | – | –
5 | Cc1ccc(S(=O)(=O)n2c(N)nc3ccccc32)cc1 | Non-Toxic | – | – | Non-Toxic | – | – | Active | – | Activity [7]: Active; Activity (THP-1 [8]; filed as antagonist): Active
6 | CC(C)(C)OC(=O)N1CCC(C(=O)NCCc2nc3ccccc3n2CC(=O)Nc2ccc3c(c2)CCC3)CC1 | Non-Toxic | – | – | Non-Toxic | 10.6 | 13.3 | Active | Active | –
7 | O=C(Cn1c(CCNCc2ccccc2)nc2ccccc21)Nc1ccc2c(c1)CCC2 | Toxic | – | – | Toxic | 4.76 | 30.7 | Active | Active | –
8 | O=C(Cc1ccncc1)NCCc1nc2ccccc2n1CC(=O)Nc1ccc2c(c1)CCC2 | Non-Toxic | inactive | inactive | Non-Toxic | 25.9 | 42.3 | – | – | –
9 | O=C(Cn1c(CCCNC(=O)c2ccccc2)nc2ccccc21)Nc1ccc2c(c1)CCC2 | Non-Toxic | – | – | Non-Toxic | 5.7 | 17.7 | Active | Active | Activity (THP-1 [9]): Non-Toxic; Activity [10]: Active; Activity (THP-1 [11]): inactive; Activity (THP-1 [12]): Active; Activity [7]: Active; Activity (THP-1 [13]): inactive; Activity (THP-1 [8]): inactive
10 | O=C(CCc1nc2ccccc2n1CC(=O)Nc1ccc2c(c1)CCC2)Nc1ccccc1 | Non-Toxic | – | – | Non-Toxic | 8.8 | 12.4 | Active | Active | –
11 | CN(C)c1cccc2c(S(=O)(=O)NCCc3nc4ccccc4n3CC(=O)Nc3ccc4c(c3)CCC4)cccc12 | Non-Toxic | – | – | Non-Toxic | 6.2 | 2.68 | Active | Active | Activity (THP-1 [9]): Non-Toxic; Activity [10]: Active; Activity (THP-1 [11]): inactive; Activity (THP-1 [12]): Active; Activity [7]: Active; Activity (THP-1 [13]): inactive; Activity (THP-1 [8]): inactive
12 | O=C(Cn1c(CCNCc2ccncc2)nc2ccccc21)Nc1ccc2c(c1)CCC2 | Non-Toxic | inactive | inactive | Non-Toxic | 22.9 | 27.8 | – | – | –
13 | CN(CCc1nc2ccccc2n1CC(=O)Nc1ccc2c(c1)CCC2)S(=O)(=O)c1ccccc1 | Non-Toxic | – | – | Non-Toxic | 0.63 | 2.56 | – | – | –
14 | O=C(Cn1c(CCCNS(=O)(=O)c2ccccc2)nc2ccccc21)Nc1ccc2c(c1)CCC2 | Non-Toxic | – | – | Non-Toxic | 5.12 | 9.25 | – | – | –
15 | O=C(Cn1c(CCNS(=O)(=O)c2cccnc2)nc2ccccc21)Nc1ccc2c(c1)CCC2 | Non-Toxic | – | – | Non-Toxic | 16.4 | 32 | Active | Active | –
16 | O=C(Cn1c(CCNC(=O)c2ccncc2)nc2ccccc21)Nc1ccc2c(c1)CCC2 | Non-Toxic | inactive | inactive | Non-Toxic | – | – | – | – | –
17 | Cl.O=C(Cn1c(CCNC(=O)C2CCNCC2)nc2ccccc21)Nc1ccc2c(c1)CCC2 | Non-Toxic | inactive | inactive | Non-Toxic | – | – | – | – | –
18 | O=C(Cn1c(CCNC(=O)c2ccccc2)nc2ccccc21)Nc1ccc2c(c1)CCC2 | Non-Toxic | – | – | Non-Toxic | 6.2 | 27.6 | Active | Active | Activity [10]: Active; Ratio IC50 (Homo sapiens): 4.5
